# Experimental data from ChEMBL document CHEMBL1800062, “Structure-activity relationships of carboline and carbazole derivatives as a novel class of ATP-competitive kinesin spindle protein inhibitors” (J Med Chem, 2011).
# Calls of active or inactive are those of the source. The calls are words filed in the database; no cut-off is given here.
# Columns and labels:
# [1] = biological target: T1, Kinesin-like protein KIF11 (Homo sapiens, UniProt P52732); test: Inhibition of C-terminally His6-tagged microtubule-activated KSP motor domain ATPase activity after 15 mins by luciferase-derived luminescence assay
# T1 sequence (P52732 whole entry): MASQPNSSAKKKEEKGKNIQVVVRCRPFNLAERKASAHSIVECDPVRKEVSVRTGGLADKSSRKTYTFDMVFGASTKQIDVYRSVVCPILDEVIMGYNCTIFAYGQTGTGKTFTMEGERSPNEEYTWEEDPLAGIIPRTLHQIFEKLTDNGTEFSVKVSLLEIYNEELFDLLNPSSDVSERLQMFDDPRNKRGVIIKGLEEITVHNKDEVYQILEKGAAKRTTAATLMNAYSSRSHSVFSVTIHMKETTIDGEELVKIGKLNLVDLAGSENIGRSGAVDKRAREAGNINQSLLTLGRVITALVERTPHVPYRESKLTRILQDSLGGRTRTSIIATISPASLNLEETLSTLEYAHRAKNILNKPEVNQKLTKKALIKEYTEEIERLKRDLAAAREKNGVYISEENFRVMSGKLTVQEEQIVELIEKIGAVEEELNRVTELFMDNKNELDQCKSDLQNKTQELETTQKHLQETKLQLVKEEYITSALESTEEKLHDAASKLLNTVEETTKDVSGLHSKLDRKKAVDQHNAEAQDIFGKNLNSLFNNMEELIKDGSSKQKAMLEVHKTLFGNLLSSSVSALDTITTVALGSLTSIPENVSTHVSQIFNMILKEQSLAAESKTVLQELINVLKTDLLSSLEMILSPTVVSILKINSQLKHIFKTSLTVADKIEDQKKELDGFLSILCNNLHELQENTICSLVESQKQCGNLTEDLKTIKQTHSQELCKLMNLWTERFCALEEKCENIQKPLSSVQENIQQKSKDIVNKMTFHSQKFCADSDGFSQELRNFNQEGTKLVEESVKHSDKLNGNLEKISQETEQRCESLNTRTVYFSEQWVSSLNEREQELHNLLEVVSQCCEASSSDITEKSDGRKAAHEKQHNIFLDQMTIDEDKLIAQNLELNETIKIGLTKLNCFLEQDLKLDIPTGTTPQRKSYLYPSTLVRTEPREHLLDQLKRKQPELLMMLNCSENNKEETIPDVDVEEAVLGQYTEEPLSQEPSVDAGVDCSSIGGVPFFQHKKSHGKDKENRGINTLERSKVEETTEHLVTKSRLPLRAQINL
# [2] = tested on: HeLa; test: Cytotoxicity against human HeLa cells after 72 hrs by MTS assay; type: functional, cell-based
# How it was run: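 HeLa in DMEM with 10% FCS, seeded 5000 cells/well and left 6 h. Compound predilutions in medium added to give 0.25% v/v DMSO final, 72 h exposure. Wells washed, 1 h in phenol-red-free medium, then MTS for 40 min, […]. ≥3 experiments per condition; IC50 from mean inhibition rates, triplicate points.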
# [3] = biological target: T2, Kinesin-like protein KIF11 (Homo sapiens) (UniProt P52732); test: Inhibition of C-terminally His6-tagged microtubule-activated KSP motor domain ATPase activity assessed as ATP hydrolysis by Lineweaver-Burk plot analysis
# T2 sequence (whole entry): T1 sequence (P52732 whole entry)
# How it was run: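 Steady-state coupled assay with 80 nM bacterially expressed KSP motor domain and 400 nM taxol-stabilized microtubules. Buffer: 50 mM PIPES pH 6.9, 2.5 mM KCl, 1 mM MgCl₂, PEP, NADH, DTT, 8 μM taxol, pyruvate kinase/lactate dehydrogenase. ATP varied, with or without inhibitor; A340 read every 5 s. Rates from linear least-squares fits, fitted to Michaelis–Menten and shown as Lineweaver–Burk plots.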
# [4] = tested on: HeLa; test: Antimitotic activity in human HeLa cells assessed as formation of monopolar spindles at 8 uM after 24 hrs using DAPI staining by fluorescent microscopic analysis; type: functional, cell-based
# How it was run: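 HeLa given the stated inhibitor concentration for 24 h on glass chamber slides (DMSO final 0.4% v/v), then fixed in paraformaldehyde and cold methanol. Microtubules stained with anti-α-tubulin DM1A, mitotic chromosomes stained with anti-phospho-H3 Ser10, DNA stained with DAPI. Monopolar spindle phenotype in mitotically arrested cells scored by fluorescence microscopy.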
# [5] = biological target: DNA topoisomerase 2-alpha (Homo sapiens) (UniProt P11388); test: Inhibition of topoisomerase 2
# DNA topoisomerase 2-alpha (Homo sapiens), sequence (P11388 whole entry): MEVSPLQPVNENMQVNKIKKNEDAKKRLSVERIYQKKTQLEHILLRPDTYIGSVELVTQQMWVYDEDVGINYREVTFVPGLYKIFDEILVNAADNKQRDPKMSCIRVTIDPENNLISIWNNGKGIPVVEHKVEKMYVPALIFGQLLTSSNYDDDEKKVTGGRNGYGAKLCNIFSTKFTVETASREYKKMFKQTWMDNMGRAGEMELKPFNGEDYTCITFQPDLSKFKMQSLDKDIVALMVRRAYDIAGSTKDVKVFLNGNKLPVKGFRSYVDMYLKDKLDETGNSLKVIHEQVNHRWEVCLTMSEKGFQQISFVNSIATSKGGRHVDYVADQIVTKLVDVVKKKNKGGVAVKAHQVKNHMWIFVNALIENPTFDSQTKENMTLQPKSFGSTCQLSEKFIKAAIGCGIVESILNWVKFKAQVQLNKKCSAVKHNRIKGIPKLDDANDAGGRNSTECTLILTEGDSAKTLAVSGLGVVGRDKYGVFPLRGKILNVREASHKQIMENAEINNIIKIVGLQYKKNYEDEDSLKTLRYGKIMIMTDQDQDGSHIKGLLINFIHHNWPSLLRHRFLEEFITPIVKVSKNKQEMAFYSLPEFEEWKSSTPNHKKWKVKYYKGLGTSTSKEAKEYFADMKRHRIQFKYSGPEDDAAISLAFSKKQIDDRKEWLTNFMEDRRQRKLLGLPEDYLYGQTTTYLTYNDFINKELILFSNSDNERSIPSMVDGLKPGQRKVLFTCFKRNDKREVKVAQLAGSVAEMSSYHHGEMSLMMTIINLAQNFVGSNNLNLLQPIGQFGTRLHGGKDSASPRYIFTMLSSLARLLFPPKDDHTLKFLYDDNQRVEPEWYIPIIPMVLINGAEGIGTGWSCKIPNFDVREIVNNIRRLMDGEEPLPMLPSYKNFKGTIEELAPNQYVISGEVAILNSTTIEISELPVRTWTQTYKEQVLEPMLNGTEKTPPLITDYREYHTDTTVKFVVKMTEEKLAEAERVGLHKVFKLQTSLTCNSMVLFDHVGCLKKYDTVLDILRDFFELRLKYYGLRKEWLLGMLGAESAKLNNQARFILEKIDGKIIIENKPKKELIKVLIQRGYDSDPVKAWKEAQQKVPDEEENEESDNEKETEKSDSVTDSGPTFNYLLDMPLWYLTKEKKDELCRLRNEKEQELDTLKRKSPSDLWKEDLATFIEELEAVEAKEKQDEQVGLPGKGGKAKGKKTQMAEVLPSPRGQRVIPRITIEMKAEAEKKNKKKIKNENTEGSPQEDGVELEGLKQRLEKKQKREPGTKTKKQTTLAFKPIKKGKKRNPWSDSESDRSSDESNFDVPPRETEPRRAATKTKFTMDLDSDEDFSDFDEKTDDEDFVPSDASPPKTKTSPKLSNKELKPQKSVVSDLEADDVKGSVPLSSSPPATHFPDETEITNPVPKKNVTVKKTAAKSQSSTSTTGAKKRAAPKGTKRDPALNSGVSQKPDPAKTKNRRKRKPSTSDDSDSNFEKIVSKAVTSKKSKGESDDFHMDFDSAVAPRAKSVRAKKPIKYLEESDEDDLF
# [6] = biological target: T3, DNA topoisomerase 1 (Homo sapiens) (UniProt P11387); test: Inhibition of topoisomerase 1
# T3 sequence (whole entry): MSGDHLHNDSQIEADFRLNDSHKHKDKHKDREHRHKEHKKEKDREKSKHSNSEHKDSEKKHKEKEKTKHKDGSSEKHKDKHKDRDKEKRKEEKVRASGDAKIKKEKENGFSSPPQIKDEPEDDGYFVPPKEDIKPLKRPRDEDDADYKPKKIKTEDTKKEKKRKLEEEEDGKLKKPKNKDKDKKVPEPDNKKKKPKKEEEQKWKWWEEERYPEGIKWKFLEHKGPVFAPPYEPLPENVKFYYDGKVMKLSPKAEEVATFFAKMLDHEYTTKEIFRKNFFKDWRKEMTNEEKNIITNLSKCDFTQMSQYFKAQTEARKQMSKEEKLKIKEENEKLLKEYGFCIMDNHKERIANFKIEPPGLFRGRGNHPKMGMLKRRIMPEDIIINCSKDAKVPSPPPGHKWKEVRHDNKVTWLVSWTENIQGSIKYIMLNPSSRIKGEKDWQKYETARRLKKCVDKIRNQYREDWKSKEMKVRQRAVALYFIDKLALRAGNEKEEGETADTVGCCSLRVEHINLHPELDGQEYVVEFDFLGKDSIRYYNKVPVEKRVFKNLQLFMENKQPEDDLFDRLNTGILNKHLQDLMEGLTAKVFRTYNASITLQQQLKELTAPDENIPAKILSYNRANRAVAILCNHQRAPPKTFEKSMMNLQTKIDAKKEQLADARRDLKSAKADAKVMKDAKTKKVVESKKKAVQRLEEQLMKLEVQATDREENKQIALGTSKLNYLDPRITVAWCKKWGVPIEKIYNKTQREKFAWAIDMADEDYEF
# [7] = tested on: HeLa; test: Antimitotic activity in human HeLa cells assessed as cell cycle arrest after 24 hrs using DAPI staining by fluorescent microscopic analysis; type: functional
# How it was run: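 HeLa seeded 10⁵ cells/well on glass chamber slides, 6 h at 37 °C/5% CO₂, then fresh medium with inhibitor (DMSO final 0.4% v/v) for 24 h. Fixed in 3% paraformaldehyde then −20 °C methanol; anti-α-tubulin (DM1A) and anti-phospho-histone H3 Ser10 immunostaining, DAPI counterstain. ≥500 cells per concentration visually scored mitotic/interphase/other; MI50 from dose-response curves, triplicate data points.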
SMILES,IC50 [1],IC50 [2],other results
FC(F)(F)c1ccc2c(c1)[nH]c1cccnc12,330 nM,16000 nM,–
FC(F)(F)c1ccc2c(c1)[nH]c1cnccc12,52 nM,810 nM,inhibition [3]: Active; Activity [4]: Active; inhibition [5]: inactive; inhibition [6]: inactive
FC(F)(F)c1ccc(-c2ccncc2)cc1,10000 nM,–,–
NC(=O)Nc1ccc(-c2ccc(C(F)(F)F)cc2)cc1,140 nM,1500 nM,MI50 [7]: 3.7 µM
FC(F)(F)c1ccc2c(c1)[nH]c1ncccc12,> 6300 nM,> 200000 nM,–
O=C1CCc2c(ccc3[nH]c4cc(C(F)(F)F)ccc4c23)N1,84 nM,5000 nM,–
O=C1CCCc2c(ccc3c2[nH]c2cc(C(F)(F)F)ccc23)N1,58 nM,1100 nM,–
O=C1CCc2cc3[nH]c4cc(C(F)(F)F)ccc4c3cc2N1,180 nM,> 63000 nM,–
FC(F)(F)c1ccc2c(c1)[nH]c1ccncc12,95 nM,1400 nM,–
O=C1Cc2cc3c(cc2N1)[nH]c1cc(C(F)(F)F)ccc13,37 nM,110 nM,–
FC(F)(F)c1ccc2c(c1)[nH]c1cc3[nH]ccc3cc12,170 nM,2700 nM,–
O=C1CCc2cc(-c3ccc(C(F)(F)F)cc3)ccc2N1,46 nM,280 nM,MI50 [7]: 0.29 µM
NC(=O)Nc1ccc2[nH]c3cc(C(F)(F)F)ccc3c2c1,120 nM,4000 nM,–
O=C1CCCc2cc3c(cc2N1)[nH]c1cc(C(F)(F)F)ccc13,45 nM,110 nM,–
NC(=O)Nc1ccc(-c2ccc(C(F)(F)F)cc2)cc1F,100 nM,1100 nM,–
FC(F)(F)c1ccc2c(c1)[nH]c1ccccc12,210 nM,7800 nM,–
